These results are taken from article PMC6886526 (Journal of structural biology, 2016).

In general, IC50 refers to the point on the concentration scale where inhibition reaches its midpoint. In general, Kd refers to the free concentration of one partner at which half of the binding sites on the other are occupied at equilibrium, for simple one-to-one binding. Read a low Kd as a tighter complex.

“And” between values parts separate entries of the source, which are not always exact repeats. Equal entries are not always repeated.

Experiment [1] deals with T1, StAcrR (Salmonella enterica subsp. enterica serovar Typhimurium, UniProt Q7CR15). Nature of the experiment: Competition FP assay in the presence of Pf. The experiment is classed as binding. As to conditions: for IC50: IC50, competition FP, 10 μM StAcrR and 100 nM Pf.
The target of experiment [2] is T1, StAcrR. Nature of the experiment: Fluorescence-based thermal shift. The format is binding. As to conditions: for dose-dependent effect on StAcrR thermal stability: 2.5-100 μM ligand; for FTS rank (Table S1): rank among hits of the SPC2-ECH008 library screen.
Another experiment concerns the target Human enolase 1 (ENO1) (Homo sapiens, UniProt P06733). Nature of the experiment: FTS assay with negative control protein. The experiment is classed as binding. As to conditions: 10, 25, 50 and 100 μM ligand. The procedure, abridged: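 Human enolase 1 was mixed with SYPRO Orange dye in 100 mM HEPES pH 7.5 with 150 mM NaCl. Ligands were dispensed acoustically from a DMSO stock. Plates were scanned from 10 to 80 °C at 1.5 °C min-1 on a real-time PCR instrument, reading fluorescence every 10 s. Stabilisation was judged from the melting temperature shift (ΔTm), background reduction and melting-curve shape.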

Another experiment relates to EcAcrR-Glu67Ala mutant. As to conditions: ref Li et al., 2007, Su et al.; cited from earlier work.
The target of experiment [3] is T1, StAcrR. The experiment is described as follows: Fluorescence polarization. The experiment is classed as binding. On the technique in general: Fluorescence polarisation rises when a labelled molecule tumbles more slowly, as on binding a larger partner.
In a further experiment the target is human ENO1 (Homo sapiens, UniProt P06733). Nature of the experiment: FP binding assay with negative control protein. The conditions noted are these: ENO1 up to 100 μM.
Chain of human ENO1 (P06733 whole entry): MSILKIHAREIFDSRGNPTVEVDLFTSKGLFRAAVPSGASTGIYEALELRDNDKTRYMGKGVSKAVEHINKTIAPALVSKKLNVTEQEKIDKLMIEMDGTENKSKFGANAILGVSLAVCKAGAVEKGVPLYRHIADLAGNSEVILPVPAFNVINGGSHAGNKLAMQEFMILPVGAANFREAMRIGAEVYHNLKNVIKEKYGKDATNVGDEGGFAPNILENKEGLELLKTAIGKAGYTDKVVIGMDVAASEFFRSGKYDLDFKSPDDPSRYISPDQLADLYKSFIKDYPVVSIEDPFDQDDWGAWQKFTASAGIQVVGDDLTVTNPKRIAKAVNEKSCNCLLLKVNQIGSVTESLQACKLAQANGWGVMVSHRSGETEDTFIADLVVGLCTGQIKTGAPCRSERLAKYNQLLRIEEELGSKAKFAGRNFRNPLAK

Chain of Human enolase 1 (ENO1) (P06733 whole entry): as above

Regarding `CSc1nc2cc(Cl)c(Oc3cccc(Cl)c3Cl)cc2[nH]1` [Triclabendazole, triclabendazole], at StAcrR [1], the half-maximal inhibitory concentration (IC50) is 25.7 µM. Also, on StAcrR [2], the “dose-dependent effect on StAcrR thermal stability” value (from here on “dose-dependent effect”) is on record as “required higher concentrations” and the “FTS rank (Table S1)” value is listed as 3.

In the case of `Cc1cc(N)c2ccccc2[n+]1CCCCCCCCCC[n+]1c(C)cc(N)c2ccccc21` [Dequalinium chloride, dequalinium], the “effect on thermal stability of human enolase 1” value on Human enolase 1 (ENO1) is reported as “no effect”. At StAcrR [1], the 50% inhibitory concentration (IC50) came out at 22.5 µM. On StAcrR [2] (below 10 μM ligand), the “change of Tm of StAcrR” value is listed as “did not notably change”. Besides, the “FTS rank (Table S1)” value on StAcrR [2] worked out at 14.

In the case of `C[C@]12CC[C@@H]3c4ccc(OC(=O)N(CCCl)CCCl)cc4CC[C@H]3[C@@H]1CC[C@@H]2O` [Estramustine, estramustine], the half-inhibitory concentration (IC50) at StAcrR [1] was ~18 µM and 18 µM. At StAcrR [2], the “dose-dependent effect” value is reported as “Apparent increase in the StAcrR thermal stability at very low concentrations” and the “FTS rank (Table S1)” value is given as 5.

Consider `C[C@]12CC[C@@H]3c4ccc(O)cc4C[C@@H](CCCCCCCCC[S+]([O-])CCCC(F)(F)C(F)(F)F)[C@H]3[C@@H]1CC[C@@H]2O` (stereo partly shown) [Fulvestrant, fulvestrant], for which the concentration for half-maximal inhibition (IC50) at StAcrR [1] worked out at 40.1 µM. Besides, on StAcrR [2], the “dose-dependent effect” value is recorded as “Apparent increase in the StAcrR thermal stability at very low concentrations” and the “FTS rank (Table S1)” value is 1.

Turning to `CC[n+]1c(-c2ccccc2)c2cc(N)ccc2c2ccc(N)cc21` [Et, ethidium], in the experiment on EcAcrR-Glu67Ala mutant, the “binding by the Glu67Ala mutant of EcAcrR” value is “abolishment of the binding”. The dissociation constant (Kd) at StAcrR [3] is 67.3 ± 4.6 µM.

Take `CC/N=c1\cc2oc3cc(NCC)c(C)cc3c(-c3ccccc3C(=O)OCC)c-2cc1C` [R6G, rhodamine 6G]: in the experiment on EcAcrR-Glu67Ala mutant, the “binding by the Glu67Ala mutant of EcAcrR” value is given as “abolishment of the binding”. Further, the Kd at StAcrR [3] was found to be 43.7 ± 1.3 µM.

Turning to `O=C(NC(=O)c1c(F)cccc1F)Nc1ccc(Cl)cc1` [Diflubenzuron, diflubenzuron], the “competition with Pf for binding” value on StAcrR [1] (negative control ligand) is listed as “did not compete”.

On to `COC1=C(OC)C(=O)C(CCCCCCCCCCO)=C(C)C1=O` [Idebenone, idebenone], for which the IC50 on StAcrR [1] was found to be 2.8 µM. Besides, on StAcrR [2], the “dose-dependent effect” value is listed as “required higher concentrations” and the “FTS rank (Table S1)” value amounted to 2.

Regarding `CC(C)c1nc(CN(C)C(=O)N[C@H](C(=O)N[C@@H](Cc2ccccc2)C[C@H](O)[C@H](Cc2ccccc2)NC(=O)OCc2cncs2)C(C)C)cs1` [Ritonavir, ritonavir], on StAcrR [2], the “dose-dependent effect” value was “Apparent increase in the StAcrR thermal stability at very low concentrations” and the “FTS rank (Table S1)” value was 4.

In the case of `C[C@]12CC[C@H](O)CC1=CC[C@@H]1[C@@H]2CC[C@]2(C)C(=O)CC[C@@H]12` [Prasterone, prasterone], the half-inhibitory concentration (IC50) on StAcrR [1] was 5.4 µM. For the same compound, on StAcrR [2], the “dose-dependent effect” value was “required higher concentrations” and the “FTS rank (Table S1)” value worked out at 6. Further, on StAcrR [2] (listed as prasterone), the “FTS rank (Table S1)” value is recorded as 9.

Regarding `Nc1ccc2cc3ccc(N)cc3nc2c1` [Pf, proflavine], the “FP increase with human ENO1” value at human ENO1 is “No FP increase”. Also, the “binding by the Glu67Ala mutant of EcAcrR” value in the experiment with EcAcrR-Glu67Ala mutant is given as “abolishment of the binding”. Further, binding at StAcrR [3] was put at a Kd of 3.9 ± 0.1 µM. In addition, the “affinity to StAcrR relative to Et and R6G” value at StAcrR [3] (ratio of FP Kd values) is reported as “over 10 fold”.
